Data set [1] has as its target T1, Amyloid-beta precursor protein (Homo sapiens, UniProt P05067). As to the kind of experiment: Disruption of recombinant human amyloid beta (1 to 40) fibrils after 24 hrs by ThT fluorescence assay.
Data set [2] addresses T1, Amyloid-beta precursor protein. In words: Disruption of recombinant human amyloid beta (1 to 40) fibrils at 10 uM after 24 hrs by ThT fluorescence assay relative to control. The procedure, abridged:
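Aβ1-40 fibrils (10 μM in 150 mM MOPS, pH 6.9) incubated 24 h at 37 °C with compound at 10 μM. ThT added to 20 μM, 1 h at 37 °C in the dark, excitation 440 nm, emission 485 nm. Intensity normalized to fibrils alone. Triplicate, mean ± SD. Intrinsic compound fluorescence measured without peptide.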

A short description of data set [3]: Cytotoxicity against mouse HT22 cells assessed as reduction in cell viability after 24 hrs by MTT assay. Type of data set: cell-based, HT-22. The procedure, abridged: (§1)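 HT-22 cells (5 × 10^3 per well) plated, then treated the next day for 24 h with compound in complete medium (1–25 μM range; 10 mM DMSO stock, final DMSO 0.025%; DMSO as negative control). MTT at 0.5 mg/mL final, 2 h, 37 °C; formazan solubilized, A570 read. Mean of at least three independent experiments ± SD.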

Data set [4] has as its system HT-22. As to the kind of experiment: Cytoprotection against glutamate-induced excitotoxicity in mouse HT22 cells assessed as increase in cell viability at 1 uM after 24 hrs by optical microscopic assay. Type of data set: functional, cell-based. The procedure, abridged:
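Cells co-treated 24 h with 2 mM glutamate plus compound at 1 μM. Viable cells judged from optical microscope images.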

Data set [5] deals with HT-22. In words: Cytoprotection against glutamate-induced excitotoxicity in mouse HT22 cells assessed as decrease in glutamate-induced cell cycle arrest at sub-G1 phase at 1 uM after 24 hrs by propidium iodide staining based flow cytometry. Type of data set: functional. In outline:
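HT-22 cells (1.5 × 10^5 per well) co-treated 24 h with 2 mM glutamate plus compound at 1 μM, final DMSO 0.025%. Pelleted, PBS-washed, stained 30 min in PI solution (50 μg/mL PI, Triton, Na citrate). DNA content read by flow cytometry and the SubG1 fraction scored. Mean of three independent experiments ± SD.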

The subject of data set [6] is HT-22. As to the kind of experiment: Cytoprotection against glutamate-induced excitotoxicity in mouse HT22 cells assessed as increase in cell proliferation at 1 uM after 24 hrs by MTT assay. The class given is functional, cell-based. In outline: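 HT-22 cells (5 × 10^3 per well) co-treated 24 h at 37 °C with 2 mM glutamate plus compound at 1 μM, final DMSO 0.025%. MTT added to 0.5 mg/mL final for 2 h, formazan dissolved in acidified isopropanol/NP40, A570 read. Proliferation relative to untreated control (100%). Mean of at least three independent experiments ± SD.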

Data set [7] deals with HT-22. As to the kind of experiment: Cytoprotection against glutamate-induced apoptosis in mouse HT22 cells assessed as decrease in Bax/Bcl2 ratio at 1 uM after 24 hrs by RT-PCR method. Type of data set: functional, cell-based. In outline:
(§2)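 HT-22 mouse hippocampal cells grown in high-glucose DMEM with 10% heat-inactivated FBS at 37 °C, 5% CO2. Compound (1 μM; DMSO stock, final DMSO 0.025%) added together with 2 mM glutamate for 24 h. Transcripts measured by qRT-PCR. iNOS or Bax/Bcl-2 ratio reported as fold change vs untreated control (set at 1) by the ΔΔCt method.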

Data set [8] deals with T1, Amyloid-beta precursor protein. In words: Disruption of recombinant human amyloid beta (1 to 40) fibrils after 2 hrs by ThT fluorescence assay.
Data set [9] has as its system HT-22. In words: Cytotoxicity against mouse HT22 cells assessed as reduction in cell viability at 5 uM after 24 hrs by MTT assay. Particulars: ht-22, 24 h. Type of data set: cell-based. The procedure, abridged:
as §1

In data set [10] the test system is HT-22. As to the kind of experiment: Cytoprotection against glutamate-induced oxidative stress in mouse HT22 cells assessed as decrease in iNOS mRNA level at 1 uM after 24 hrs by RT-PCR method. Type of data set: functional, cell-based. In outline: as §2
Data set [11] addresses T1, Amyloid-beta precursor protein. In words: Disruption of recombinant human amyloid beta (1 to 40) fibrils at 10 uM after 24 hrs by atomic force microscopic method. In outline: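 10 μM Aβ1-40 fibrils plus 10 μM compound, incubated 24 h at 37 °C. Spread on fresh mica, adsorbed 5 min, water-washed, dried under nitrogen, imaged by AFM. No smoothing or noise reduction applied.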

The subject of data set [12] is HT-22. In words: Cytotoxicity against mouse HT22 cells assessed as reduction in cell viability at 10 uM after 24 hrs by MTT assay. The class given is cell-based. To be noted: ht-22, 24 h. The procedure, abridged: as §1

The source made the active and inactive calls. The rule behind the calls is not given here. A value given as a limit tells only on which side of the number the result lay.

T1 sequence (P05067 whole entry): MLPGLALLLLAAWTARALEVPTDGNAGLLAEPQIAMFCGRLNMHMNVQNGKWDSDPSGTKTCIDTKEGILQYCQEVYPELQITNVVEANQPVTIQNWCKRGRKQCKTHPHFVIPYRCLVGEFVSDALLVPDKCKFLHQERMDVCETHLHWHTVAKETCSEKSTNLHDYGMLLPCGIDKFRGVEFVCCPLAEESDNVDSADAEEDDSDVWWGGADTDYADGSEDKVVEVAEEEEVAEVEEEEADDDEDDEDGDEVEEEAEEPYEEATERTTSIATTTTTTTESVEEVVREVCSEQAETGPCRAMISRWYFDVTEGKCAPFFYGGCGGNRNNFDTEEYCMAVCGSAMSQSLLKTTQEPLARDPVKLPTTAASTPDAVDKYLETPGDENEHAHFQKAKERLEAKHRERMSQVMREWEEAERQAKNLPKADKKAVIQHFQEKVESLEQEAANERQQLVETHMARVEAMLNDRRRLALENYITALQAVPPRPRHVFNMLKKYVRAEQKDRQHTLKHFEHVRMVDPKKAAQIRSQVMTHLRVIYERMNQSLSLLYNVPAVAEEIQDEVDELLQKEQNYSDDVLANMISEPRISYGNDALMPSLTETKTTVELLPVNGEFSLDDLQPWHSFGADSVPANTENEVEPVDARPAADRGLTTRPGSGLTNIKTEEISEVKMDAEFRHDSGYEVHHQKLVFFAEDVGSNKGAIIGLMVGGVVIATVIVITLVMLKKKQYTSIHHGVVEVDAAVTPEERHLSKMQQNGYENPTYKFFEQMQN

For `COc1cc(/C=C/c2cc(C)[nH]n2)ccc1O`, the DC50 in data set [1] (read-out: DC50) turned out to be 38800 nM. In data set [2], the outcome was Active.

For `COc1cccc(/C=C/C(=O)/C=C(O)/C=C/c2cccc(OC)c2)c1`, the DC50 result in data set [1] is “Not Active”.

Take `COc1cc(/C=C/C(=O)/C(CCCN2C(=O)c3ccccc3C2=O)=C(O)/C=C/c2ccc(O)c(OC)c2)ccc1O`: the DC50 in data set [1] (read-out: DC50) is 1160 nM. The Activity in [2] was above 75%.

Regarding `COc1cc(/C=C/C(=O)/C=C(O)/C=C/c2ccc(OC(C)=O)c(OC)c2)ccc1OC(C)=O`, the MNTC at 24 h in data set [3] amounted to 1000 nM. In addition, the result in data set [4], in [5], in data set [6], in data set [7] and in data set [10] was Active. For the same compound, the DC50 in [1] (read-out: DC50) stood at 1950 nM; in data set [8] it was 1000 nM. Besides, in data set [9], the Activity entry is “Toxic”.

Regarding `O=C(/C=C(O)/C=C/c1ccccc1)/C=C/c1ccccc1`, in data set [1], the DC50 result is listed as “Not Active”. For the same compound, in data set [2], the outcome was Active. Besides, the outcome in data set [11] was inactive.

Consider `COc1cc(/C=C/c2cc(/C=C/c3ccc(OC(C)=O)c(OC)c3)[nH]n2)ccc1OC(C)=O`, for which the MNTC at 24 h in [3] is 1000 nM. For the same compound, the result in data set [4], in data set [5], in data set [6], in data set [7] and in [10] was Active. Further, the DC50 in [1] (read-out: DC50) stood at 310 nM; in [8], 650 nM. For the same compound, the Activity in data set [2] was above 75%; in [9], “Toxic”.

Turning to `COc1cc(/C=C/c2cc(/C=C/c3ccc(O)c(OC)c3)[nH]n2)ccc1O` [CURCUMIN PYRAZOLE], the Activity entry in data set [1] was “Dose-dependent effect”; in [2] it was above 75%; in [8], “Dose-dependent effect”. Besides, in [1] (read-out: DC50), the DC50 was 1470 nM.

On to `C(=C\c1cc(/C=C/c2ccccc2)[nH]n1)/c1ccccc1`, for which the DC50 entry in data set [1] was “Not Active”. In addition, the result in [2] was Active.

In the case of `O=C(/C=C/c1ccccc1)/C(CCCN1C(=O)c2ccccc2C1=O)=C(O)/C=C/c1ccccc1`, the DC50 entry in [1] is reported as “Not Active”. The outcome in data set [2] was Active.

With `COc1cc(/C=C/C(=O)/C=C(/C)O)ccc1O`, the DC50 result in [1] is reported as “Not Active”. Also, in [2], the result was Active.

For `COc1cc(/C=C/C(=O)CC(=O)/C=C/c2ccc(O)c(OC)c2)ccc1O` [CURCUMIN], the Activity result in data set [12] is “Toxic”; in data set [1], “Dose-dependent effect”; in data set [2], above 75%; in data set [8] it was “Dose-dependent effect”. For the same compound, the MNTC at 24 h in [3] is 1000 nM. The result in data set [4], in data set [5], in [6], in data set [7], in data set [11] and in [10] was Active.
